pIC50: −log10 of the molar value.
What was measured:
Rattus norvegicus [1] = test: Peak percent inhibition of Angiotensin II pressor response in conscious, normotensive rats at 0.1 mg/kg iv; format: functional
In short: (§1)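 Male Sprague-Dawley rats (300–400 g), conscious, catheterized for iv dosing and for arterial pressure and heart rate. Compound given iv or po; PEG 400 vehicle in some oral cases. AII 0.1 μg/kg iv boluses at set intervals afterward. % inhibition of the MAP rise was calculated at each time point, and the peak was taken. Averaged from at least two rats unless noted.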

Rattus norvegicus [2] = test: Time to produce onset of action for inhibition of Angiotensin II pressor response in conscious, normotensive rats at 0.1 mg/kg iv; format: functional
In short: (§2)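 Conscious male Sprague-Dawley rats (300–400 g), instrumented for iv dosing and arterial pressure. A single iv or po bolus of compound (PEG 400 for some oral doses), then repeated AII challenges at 0.1 μg/kg iv. […] Averaged from at least two rats unless noted.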

Rattus norvegicus [3] = test: Time to produce onset of action for inhibition of Angiotensin II pressor response in conscious, normotensive rats at 1 mg/kg po; format: functional; in short: as §2
Rattus norvegicus [4] = test: Peak percent inhibition of Angiotensin II pressor response in conscious, normotensive rats at 1 mg/kg po; format: functional; in short: as §1
[5] = target: T1, Type-1 angiotensin II receptor (Oryctolagus cuniculus, UniProt P34976); test: Evaluation of Angiotensin II antagonistic activity by displacement of [125I]-Sar Ile-AII at the rabbit aorta Angiotensin II receptor, type 1; format: tissue-based
T1 sequence (P34976 whole entry): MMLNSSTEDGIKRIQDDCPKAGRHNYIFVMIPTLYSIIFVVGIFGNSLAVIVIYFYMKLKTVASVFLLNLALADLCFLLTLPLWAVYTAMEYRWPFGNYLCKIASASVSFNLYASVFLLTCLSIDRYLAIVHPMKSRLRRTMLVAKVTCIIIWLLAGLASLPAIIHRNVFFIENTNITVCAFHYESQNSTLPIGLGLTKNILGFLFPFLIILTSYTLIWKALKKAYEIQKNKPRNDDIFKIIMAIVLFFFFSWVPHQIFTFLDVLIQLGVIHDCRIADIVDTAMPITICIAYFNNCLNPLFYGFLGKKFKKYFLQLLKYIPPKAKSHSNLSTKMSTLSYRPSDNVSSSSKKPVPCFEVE
In short: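 Rabbit aorta membranes, run without BSA. Competition against [¹²⁵I]Sar¹Ile⁸-AII, in duplicate tubes. Some values are means of two or more separate assays. Standard error is estimated at <30% of the mean.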

Rattus norvegicus [6] = test: Peak percent inhibition of Angiotensin II pressor response in conscious, normotensive rats at 1 mg/kg iv; format: functional; in short: as §1
Rattus norvegicus [7] = test: Time to produce onset of action for inhibition of Angiotensin II pressor response in conscious, normotensive rats at 1 mg/kg iv; format: functional; in short: as §2
Rattus norvegicus [8] = test: Time to produce onset of action for inhibition of Angiotensin II pressor response in conscious, normotensive rats at 0.3 mg/kg iv; format: functional; in short: as §2
Rattus norvegicus [9] = test: Peak percent inhibition of Angiotensin II pressor response in conscious, normotensive rats at 0.3 mg/kg iv; format: functional; in short: as §1
Rattus norvegicus [10] = test: Peak percent inhibition of Angiotensin II pressor response in conscious, normotensive rats at 0.3 mg/kg po; format: functional; in short: as §1
Rattus norvegicus [11] = test: Time to produce onset of action for inhibition of Angiotensin II pressor response in conscious, normotensive rats at 0.3 mg/kg po; format: functional; in short: as §2

SMILES | pIC50 [5] | other results
CCCCc1nn(-c2c(Cl)cccc2Cl)c(C(=O)O)c1Cc1ccc(-c2ccccc2-c2nn[nH]n2)cc1 | 9.74 | inhibition in vivo at 0.1 mg/kg (Rattus norvegicus [1]): 80%; Duration (Rattus norvegicus [2]): >4.5 h; Duration (Rattus norvegicus [3]): >4.5 h; inhibition in vivo at 1 mg/kg (Rattus norvegicus [4]): 79%
CCCCc1nc(-c2ccccc2)c(C(=O)OCC)n1Cc1ccc(-c2ccccc2-c2nn[nH]n2)cc1 | 7.39 | 
CCCCc1nn(-c2ccccc2C(F)(F)F)c(C(=O)OCC)c1Cc1ccc(-c2ccccc2-c2nnn[nH]2)cc1 | 7.68 | 
CCCCc1nn(-c2ccccn2)c(C(=O)OCC)c1Cc1ccc(-c2ccccc2-c2nnn[nH]2)cc1 | 7.74 | 
CCCCc1nn(-c2c(Cl)cc(Cl)cc2Cl)c(C(=O)OCC)c1Cc1ccc(-c2ccccc2-c2nn[nH]n2)cc1 | 7.43 | 
CCCCc1n[nH]c(C(=O)OCC)c1Cc1ccc(-c2ccccc2-c2nn[nH]n2)cc1 | 6.89 | inhibition in vivo at 1 mg/kg (Rattus norvegicus [6]): 80%; Duration (Rattus norvegicus [7]): >5 h
CCCCc1nn(-c2ccccc2Cl)c(C(=O)OCC)c1Cc1ccc(-c2ccccc2-c2nn[nH]n2)cc1 | 7.89 | inhibition in vivo at 1 mg/kg (Rattus norvegicus [6]): 43%; Duration (Rattus norvegicus [3]): >2.5 h; inhibition in vivo at 1 mg/kg (Rattus norvegicus [4]): 50%
CCCCc1nn(-c2c(Cl)cccc2Cl)c(C(=O)OCC)c1Cc1ccc(-c2ccccc2-c2nnn[nH]2)cc1 | 8.10 | 
CCCCc1nn(-c2ccccc2Cl)c(C(=O)O)c1Cc1ccc(-c2ccccc2-c2nn[nH]n2)cc1 | 9.46 | inhibition in vivo at 1 mg/kg (Rattus norvegicus [6]): 93%; Duration (Rattus norvegicus [8]): ~3.8 h; Duration (Rattus norvegicus [7]): >6 h; Duration (Rattus norvegicus [3]): >3 h; inhibition in vivo at 0.3 mg/kg (Rattus norvegicus [9]): 73%; inhibition in vivo at 1 mg/kg (Rattus norvegicus [4]): 64%
CCCc1[nH]nc(C(=O)OCC)c1Cc1ccc(-c2ccccc2-c2nnn[nH]2)cc1 | 6.80 | 
CCCCc1nn(-c2cccc(Cl)c2Cl)c(C(=O)O)c1Cc1ccc(-c2ccccc2-c2nnn[nH]2)cc1 | 9.11 | 
CCCc1nn(-c2ccccc2C(F)(F)F)c(C(=O)O)c1Cc1ccc(-c2ccccc2-c2nn[nH]n2)cc1 | 9.17 | inhibition in vivo at 1 mg/kg (Rattus norvegicus [6]): 100%; Duration (Rattus norvegicus [8]): ~4 h; Duration (Rattus norvegicus [7]): >6 h; inhibition in vivo at 0.3 mg/kg (Rattus norvegicus [10]): 57%; Duration (Rattus norvegicus [3]): >3.5 h; inhibition in vivo at 0.3 mg/kg (Rattus norvegicus [9]): 77%; Duration (Rattus norvegicus [11]): >3.5 h; inhibition in vivo at 1 mg/kg (Rattus norvegicus [4]): 71%
CCCCc1nn(CC)c(C(=O)O)c1Cc1ccc(-c2ccccc2-c2nn[nH]n2)cc1 | 8.57 | 
CCOC(=O)c1c(Cc2ccc(-c3ccccc3-c3nnn[nH]3)cc2)c(CC2CC2)nn1-c1c(Cl)cccc1Cl | 7.12 | 
CCCCc1nn(-c2ccc(OC)cc2[N+](=O)[O-])c(C(=O)O)c1Cc1ccc(-c2ccccc2-c2nnn[nH]2)cc1 | 8.60 | 
CCCc1nc(C(F)(F)C(F)(F)F)c(C(=O)O)n1Cc1ccc(-c2ccccc2-c2nnn[nH]2)cc1 | 8.96 | 
CCCCc1nn(-c2ccccc2-c2ccccc2)c(C(=O)OCC)c1Cc1ccc(-c2ccccc2-c2nn[nH]n2)cc1 | 7.64 | 
CCCCc1nn(-c2ccccc2C)c(C(=O)O)c1Cc1ccc(-c2ccccc2-c2nn[nH]n2)cc1 | 9.34 | 
CCCCc1nn(Cc2ccccc2)c(C(=O)OCC)c1Cc1ccc(-c2ccccc2-c2nnn[nH]2)cc1 | < 7.00 | 
CCCc1nn(-c2c(Cl)cccc2Cl)c(C(=O)OCC)c1Cc1ccc(-c2ccccc2-c2nn[nH]n2)cc1 | 7.70 | 
CCCCc1nn(-c2ccccc2[N+](=O)[O-])c(C(=O)OCC)c1Cc1ccc(-c2ccccc2-c2nnn[nH]2)cc1 | 8.02 | 
CCCCc1nn(-c2c(Cl)cc(Cl)cc2Cl)c(C(=O)O)c1Cc1ccc(-c2ccccc2-c2nnn[nH]2)cc1 | 9.30 | 
CCCCc1nn(-c2ccccc2[N+](=O)[O-])c(C(=O)O)c1Cc1ccc(-c2ccccc2-c2nnn[nH]2)cc1 | 8.77 | 
CCCCc1nn(-c2cccc(Cl)c2)c(C(=O)OCC)c1Cc1ccc(-c2ccccc2-c2nn[nH]n2)cc1 | 7.26 | 

SMILES | pIC50 [5] | other results
CCCCc1nn(-c2cc(Cl)ccc2Cl)c(C(=O)OCC)c1Cc1ccc(-c2ccccc2-c2nn[nH]n2)cc1 | 6.98 | 
O=C(O)c1c(Cc2ccc(-c3ccccc3-c3nn[nH]n3)cc2)c(CC2CC2)nn1-c1c(Cl)cccc1Cl | 8.43 | 
CCCCc1nn(-c2ccccc2C(F)(F)F)c(C(=O)O)c1Cc1ccc(-c2ccccc2-c2nn[nH]n2)cc1 | 9.62 | inhibition in vivo at 1 mg/kg (Rattus norvegicus [6]): 100%; inhibition in vivo at 0.1 mg/kg (Rattus norvegicus [1]): 57%; Duration (Rattus norvegicus [7]): 5.3 h; Duration (Rattus norvegicus [2]): 3.5 h
CCCc1nn(CC(F)(F)F)c(C(=O)OCC)c1Cc1ccc(-c2ccccc2-c2nnn[nH]2)cc1 | 7.12 | 
CCCCc1nn(-c2ccc(OC)cc2)c(C(=O)OCC)c1Cc1ccc(-c2ccccc2-c2nnn[nH]2)cc1 | 7.70 | 
CCCCc1nn(-c2ccc(Cl)cc2Cl)c(C(=O)OCC)c1Cc1ccc(-c2ccccc2-c2nnn[nH]2)cc1 | 8.17 | 
CCCCc1nn(-c2ccc(Cl)cc2)c(C(=O)O)c1Cc1ccc(-c2ccccc2-c2nn[nH]n2)cc1 | 8.89 | 
CCCCc1nn(-c2ccccc2-c2ccccc2)c(C(=O)O)c1Cc1ccc(-c2ccccc2-c2nnn[nH]2)cc1 | 9.19 | 
CCCCc1nn(-c2cc(Cl)ccc2Cl)c(C(=O)O)c1Cc1ccc(-c2ccccc2-c2nnn[nH]2)cc1 | 8.49 | 
CCCCc1nn(-c2ccc(OC)cc2)c(C(=O)O)c1Cc1ccc(-c2ccccc2-c2nn[nH]n2)cc1 | 9.10 | 
CCCCc1nn(-c2ccc(Cl)cc2Cl)c(C(=O)O)c1Cc1ccc(-c2ccccc2-c2nn[nH]n2)cc1 | 9.22 | 
CCCCc1nn(-c2ccc(Cl)cc2)c(C(=O)OCC)c1Cc1ccc(-c2ccccc2-c2nn[nH]n2)cc1 | 7.00 | 
CCCCc1nn(-c2ccccc2C)c(C(=O)OCC)c1Cc1ccc(-c2ccccc2-c2nn[nH]n2)cc1 | 7.89 | 
CCCCc1nn(-c2ccccc2)c(C(=O)OCC)c1Cc1ccc(-c2ccccc2-c2nnn[nH]2)cc1 | 7.09 | 
CCCc1nn(-c2c(Cl)cccc2Cl)c(C(=O)O)c1Cc1ccc(-c2ccccc2-c2nn[nH]n2)cc1 | 9.16 | inhibition in vivo at 1 mg/kg (Rattus norvegicus [6]): 100%; inhibition in vivo at 0.1 mg/kg (Rattus norvegicus [1]): 60%; Duration (Rattus norvegicus [7]): >6 h; Duration (Rattus norvegicus [2]): 5.4 h; inhibition in vivo at 0.3 mg/kg (Rattus norvegicus [10]): 56%; Duration (Rattus norvegicus [3]): >23 h; Duration (Rattus norvegicus [11]): >3 h; inhibition in vivo at 1 mg/kg (Rattus norvegicus [4]): 87%
CCCCc1nn(CC(F)(F)F)c(C(=O)O)c1Cc1ccc(-c2ccccc2-c2nn[nH]n2)cc1 | 9.28 | 
CCCCc1nn(CCc2ccccc2)c(C(=O)O)c1Cc1ccc(-c2ccccc2-c2nn[nH]n2)cc1 | 9.62 | inhibition in vivo at 1 mg/kg (Rattus norvegicus [6]): 95%; Duration (Rattus norvegicus [7]): >24 h
CCCCc1nn(-c2cccc(Cl)c2Cl)c(C(=O)OCC)c1Cc1ccc(-c2ccccc2-c2nnn[nH]2)cc1 | 7.05 | 
CCCCc1nn(CC(F)(F)F)c(C(=O)OCC)c1Cc1ccc(-c2ccccc2-c2nn[nH]n2)cc1 | 7.52 | 
CCCCc1nn(-c2ccccn2)c(C(=O)O)c1Cc1ccc(-c2ccccc2-c2nn[nH]n2)cc1 | 8.77 | 
CCCc1nn(-c2ccccc2C(F)(F)F)c(C(=O)OCC)c1Cc1ccc(-c2ccccc2-c2nnn[nH]2)cc1 | 7.25 | 
CCCc1nn(Cc2ccccc2)c(C(=O)OCC)c1Cc1ccc(-c2ccccc2-c2nn[nH]n2)cc1 | 7.66 | 
CCCCc1nn(-c2cccc(Cl)c2)c(C(=O)O)c1Cc1ccc(-c2ccccc2-c2nn[nH]n2)cc1 | 8.64 | 

— ChEMBL document CHEMBL1126899, “Nonpeptide angiotensin II antagonists derived from 1H-pyrazole-5-carboxylates and 4-aryl-1H-imidazole-5-carboxylates” (J Med Chem, 1993)
